ChEMBL document CHEMBL1144988, “Stereoselective preparation of N-[(R,R)-(E)-1-(3,4-dichlorobenzyl)-3- (2-oxoazepan-3-yl)carbamoyl]allyl-N-methyl-3,5-bis(trifluoromethyl)benzamide, a potent and orally active dual neurokinin NK(1)/NK(2) receptor antagonist” (J Med Chem, 2003)
Values joined by “and” are separate entries in the source; they are usually repeats but may differ in a detail not shown here. Equal entries are not always repeated.

Columns and labels:
Substance-P receptor [1] = target: Substance-P receptor (Homo sapiens, UniProt P25103); test: In vitro binding affinity towards Human Tachykinin receptor 1
Sequence of Substance-P receptor (Homo sapiens, UniProt P25103) (P25103 whole entry): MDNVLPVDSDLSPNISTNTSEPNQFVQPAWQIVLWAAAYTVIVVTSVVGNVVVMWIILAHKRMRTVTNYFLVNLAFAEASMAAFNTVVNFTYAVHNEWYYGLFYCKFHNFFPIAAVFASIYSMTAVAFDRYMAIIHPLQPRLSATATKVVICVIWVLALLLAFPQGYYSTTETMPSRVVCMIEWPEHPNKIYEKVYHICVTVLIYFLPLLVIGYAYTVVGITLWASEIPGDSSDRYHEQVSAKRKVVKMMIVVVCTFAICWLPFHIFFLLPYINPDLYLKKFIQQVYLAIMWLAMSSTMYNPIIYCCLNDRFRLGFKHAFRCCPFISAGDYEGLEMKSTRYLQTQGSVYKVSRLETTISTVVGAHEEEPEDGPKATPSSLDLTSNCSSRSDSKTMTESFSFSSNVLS
How it was run: (§1)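 Membranes from CHO cells expressing cloned human NK1 receptor, incubated with 3H-[Sar9,Met(O2)11]SP (0.5 nM final) in 20 mM HEPES, 1 mM MnCl2, pH 7.4, for 60 min at 28 °C. Nonspecific binding was defined with Sar9SP. Bound radioactivity was collected by filtration, washed with ice-cold 50 mM Tris pH 7.4, then counted by scintillation.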

Substance-K receptor [2] = target: T1, Substance-K receptor (Homo sapiens, UniProt P21452); test: In vitro binding affinity towards Human Tachykinin receptor 2
T1 sequence (P21452 whole entry): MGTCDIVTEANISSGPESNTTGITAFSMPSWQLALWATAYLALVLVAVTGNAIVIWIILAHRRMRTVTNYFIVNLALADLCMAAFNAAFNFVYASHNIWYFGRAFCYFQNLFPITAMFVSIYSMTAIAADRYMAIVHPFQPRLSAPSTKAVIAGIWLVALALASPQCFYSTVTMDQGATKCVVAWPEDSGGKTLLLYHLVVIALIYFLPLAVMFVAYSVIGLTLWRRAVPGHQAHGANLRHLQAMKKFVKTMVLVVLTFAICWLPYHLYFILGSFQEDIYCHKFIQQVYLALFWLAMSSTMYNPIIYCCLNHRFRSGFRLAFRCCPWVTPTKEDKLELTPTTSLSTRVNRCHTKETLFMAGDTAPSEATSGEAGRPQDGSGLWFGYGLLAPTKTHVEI
How it was run: as §1, with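 “NK2” for “NK1”, “125I-neurokinin A (1.4” for “3H-[Sar9,Met(O2)11]SP (0.5”, “NKA.” for “Sar9SP.”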

[3] = Bioavailability in guinea pig (dose 10 mg/kg p.o.); type: ADME, organism-based, Cavia porcellus; details: in vivo, po
How it was run: (§2)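 Guinea pigs given a single oral dose of 10 mg/kg (n = 7) as a microemulsion (2% DMSO/20% Sandimmon placebo/78% saline) or as a cremophor/2% DMSO formulation. Food was withdrawn up to 18 h predose, and animals carried heparin-flushed cannulas. Blood was sampled at 60, 120, 240, 360, 480, 720 and 1440 min. The read-outs were t1/2, Cmax, AUC0–24h and bioavailability.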

[4] = Area Under the concentration-time curve from zero time to 24 hr in guinea pig when given at a dose of 10 mg/kg perorally (Microemulsion); type: ADME, organism-based, Cavia porcellus; parameters: time < 24 hr, dose 10 mg/kg, route oral; details: in vivo, po; how it was run: as §2
[5] = Area Under the concentration-time curve from zero time to 24 hr in guinea pig when given at a dose of 10 mg/kg perorally (cremophor); type: ADME, organism-based, Cavia porcellus; parameters: time < 24 hr, dose 10 mg/kg, route oral; details: in vivo, po; how it was run: as §2
[6] = Area Under the concentration-time curve from zero time to 24 hr in guinea pig when given at a dose of 3 mg/kg intravenously; type: ADME, organism-based, Cavia porcellus; parameters: time < 24 hr, dose 3 mg/kg, route intravenous; details: in vivo, iv
How it was run: (§3)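 Guinea pigs given 3 mg/kg iv via the jugular vein (n = 6) in a cremophor formulation, with cannulas flushed with heparinized saline. Blood was sampled at 5, 30, 60, 120, 240, 360, 720 and 1440 min. The read-outs were terminal elimination half-life and AUC0–24h.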

[7] = (§4) Half life period in guinea pig when given at a dose of 10 mg/kg perorally; type: ADME, organism-based, Cavia porcellus; parameters: dose 10 mg/kg, route oral; details: in vivo, po; how it was run: as §2
Cavia porcellus [8] = test: as §4; type: ADME, organism-based; parameters: dose 10 mg/kg, route oral; details: in vivo, po; how it was run: as §2
[9] = Half life period in guinea pig when given at a dose of 3 mg/kg intravenously; type: ADME, organism-based, Cavia porcellus; parameters: dose 3 mg/kg, route intravenous; details: in vivo, iv; how it was run: as §3
[10] = (§5) Plasma concentration in Blood of guinea pig when given at a dose of 10 mg/kg perorally; type: ADME, organism-based, Cavia porcellus; parameters: dose 10 mg/kg, route oral; details: plasma, po; how it was run: as §2
Cavia porcellus [11] = test: as §5; type: ADME, organism-based; parameters: dose 10 mg/kg, route oral; details: in vivo, po; how it was run: as §2
Substance-P receptor [12] = target: Substance-P receptor (Cavia porcellus, UniProt P30547); test: In vitro relative antagonist potency towards guinea pig Tachykinin receptor 1; type: functional; details: read-out: pA2 (converted)
Sequence of Substance-P receptor (Cavia porcellus, UniProt P30547) (P30547 whole entry): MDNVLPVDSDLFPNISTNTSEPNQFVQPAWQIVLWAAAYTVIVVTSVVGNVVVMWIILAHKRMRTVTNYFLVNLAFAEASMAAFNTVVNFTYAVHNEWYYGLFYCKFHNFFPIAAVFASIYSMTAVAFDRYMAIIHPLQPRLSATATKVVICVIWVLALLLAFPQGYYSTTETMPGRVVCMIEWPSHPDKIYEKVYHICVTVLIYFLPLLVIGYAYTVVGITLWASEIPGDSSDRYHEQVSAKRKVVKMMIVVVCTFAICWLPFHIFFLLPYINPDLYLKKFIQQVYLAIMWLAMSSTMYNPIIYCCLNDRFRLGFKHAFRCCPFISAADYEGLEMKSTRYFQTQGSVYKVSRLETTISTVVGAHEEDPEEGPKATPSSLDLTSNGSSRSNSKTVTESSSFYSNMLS

Substance-K receptor [13] = target: T2, Substance-K receptor (Cavia porcellus, UniProt Q64077); test: In vitro relative antagonist potency towards guinea pig Tachykinin receptor 2; type: functional; details: read-out: pA2 (converted)
T2 sequence (Q64077 whole entry): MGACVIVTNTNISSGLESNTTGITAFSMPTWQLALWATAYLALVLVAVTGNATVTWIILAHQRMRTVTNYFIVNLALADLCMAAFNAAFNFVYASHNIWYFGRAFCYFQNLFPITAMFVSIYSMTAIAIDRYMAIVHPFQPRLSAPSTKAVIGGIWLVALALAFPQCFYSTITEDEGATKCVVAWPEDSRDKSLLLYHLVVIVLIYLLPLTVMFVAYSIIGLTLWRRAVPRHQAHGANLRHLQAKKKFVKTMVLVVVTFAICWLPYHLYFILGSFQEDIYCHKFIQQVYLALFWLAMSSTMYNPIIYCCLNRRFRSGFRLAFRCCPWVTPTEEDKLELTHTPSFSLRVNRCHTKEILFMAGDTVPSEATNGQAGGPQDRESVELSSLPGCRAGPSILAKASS

Saimiri sciureus [14] = test: In vivo Effective peroral dose which inhibits Beta-ala8-Neurokinin A induced bronchoconstriction (dynamic compliance) in squirrel monkey; details: in Primates, po
Saimiri sciureus [15] = test: In vivo Effective peroral dose which inhibits Beta-ala8-Neurokinin A induced bronchoconstriction (airways resistance) in squirrel monkey; details: in Primates, po

| Ki (Substance-P receptor [1]) [nM] | Ki (Substance-K receptor [2]) [nM] | F [3] | AUC at 24 h [4] [ng·h/mL] | AUC at 24 h [5] [ng·h/mL] | AUC at 24 h [6] [ng·h/mL] | half-life [7] [h] | T1/2 (Cavia porcellus [8]) [h] | half-life [9] [h] | Cmax [10] [ng/mL] | Cmax (Cavia porcellus [11]) [ng/mL] | Kb (Substance-P receptor [12]) [nM] | Kb (Substance-K receptor [13]) [nM] | SMILES | ED50 (Saimiri sciureus [14]) [mg/kg] | ED50 (Saimiri sciureus [15]) [mg/kg] |
| --- | --- | --- | --- | --- | --- | --- | --- | --- | --- | --- | --- | --- | --- | --- | --- |
| 18.2 | 182 |  |  |  |  |  |  |  |  |  |  |  | CN(C(=O)c1cc(C(F)(F)F)cc(C(F)(F)F)c1)[C@H](/C=C/C(=O)N[C@H]1CCCCNC1=O)Cc1ccc(Cl)c(Cl)c1 |  |  |
| 0.832 | 457 |  |  |  |  |  |  |  |  |  |  |  | CN(C(=O)c1cc(C(F)(F)F)cc(C(F)(F)F)c1)[C@H](/C=C/C(=O)N[C@@H]1CCCCNC1=O)Cc1ccc(Cl)c(Cl)c1 |  |  |
| 8.71 | 102 |  |  |  |  |  |  |  |  |  |  |  | CN(C(=O)c1cc(C(F)(F)F)cc(C(F)(F)F)c1)[C@@H](/C=C/C(=O)N[C@H]1CCCCNC1=O)Cc1ccc(Cl)c(Cl)c1 |  |  |
| 4.17 | 9.55 | 41% and 17.4% | 6380 | 2710 | 4690 | 3.8 | 5.4 | 4.2 | 600 | 415 | 11.7 | 53.7 | CN(C(=O)c1cc(C(F)(F)F)cc(C(F)(F)F)c1)[C@@H](/C=C/C(=O)N[C@@H]1CCCCNC1=O)Cc1ccc(Cl)c(Cl)c1 [DNK333] | 2.8 | 1 |
